In ChEMBL document CHEMBL1154674, “Synthesis and evaluation of three 18F-labeled aminophenylbenzothiazoles as amyloid imaging agents” (J Med Chem, 2009):

Key:
Format in all cases: ADME, organism-based
[1] = Biodistribution in NMRI mouse urine at 3.7 MBq/mL, iv after 2 mins by gamma counting; conditions: in vivo
Method in brief: (§1)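 Male NMRI mice (30-40 g) under isoflurane (1.5-2.5% in oxygen) got 0.1 mL of HPLC-purified tracer diluted with 0.9% NaCl to 3.7 MBq/mL (ethanol ≤10%) via tail vein. Mice were decapitated at 2 or 60 min p.i., and organs, blood and urine were weighed and γ-counted. Values are background-corrected %ID or %ID/g, with blood mass taken as 7% of body mass.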

[2] = Biodistribution in NMRI mouse urine at 3.7 MBq/mL, iv after 60 mins by gamma counting; conditions: in vivo, 1 h; method in brief: as §1
[3] = tested on: Kidney; assay: Biodistribution in NMRI mouse kidney at 3.7 MBq/mL, iv after 2 mins by gamma counting; conditions: in vivo; method in brief: as §1
[4] = tested on: Kidney; assay: Biodistribution in NMRI mouse kidney at 3.7 MBq/mL, iv after 60 mins by gamma counting; conditions: in vivo, 1 h; method in brief: as §1
[5] = tested on: Kidney; assay: Biodistribution in NMRI mouse kidney assessed per gram of tissue at 3.7 MBq/mL, iv after 60 mins by gamma counting; conditions: in vivo, 1 h; method in brief: as §1
[6] = tested on: Kidney; assay: Drug level in NMRI mouse kidney assessed as standard uptake value at 3.7 MBq/mL, iv after 2 mins by gamma counting; conditions: in vivo
Method in brief: (§2)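 Male NMRI mice (30-40 g) were anaesthetised with isoflurane. Each received 0.1 mL of HPLC-purified tracer, diluted in 0.9% NaCl to 3.7 MBq/mL (ethanol ≤10%), via a tail vein. Mice were decapitated at 2 or 60 min. Organs were dissected, weighed and γ-counted with background correction. SUV = (organ cpm/organ weight)/(total recovered counts/body weight). Blood mass was taken as 7% of body mass.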

[7] = tested on: Kidney; assay: Drug level in NMRI mouse kidney assessed as standard uptake value at 3.7 MBq/mL, iv after 60 mins by gamma counting; conditions: in vivo, 1 h; method in brief: as §2
[8] = tested on: Liver; assay: Biodistribution in NMRI mouse liver at 3.7 MBq/mL, iv after 2 mins by gamma counting; conditions: in vivo; method in brief: as §1
[9] = tested on: Liver; assay: Biodistribution in NMRI mouse liver at 3.7 MBq/mL, iv after 60 mins by gamma counting; conditions: in vivo, 1 h; method in brief: as §1
[10] = tested on: Liver; assay: Biodistribution in NMRI mouse liver assessed per gram of tissue at 3.7 MBq/mL, iv after 60 mins by gamma counting; conditions: in vivo, 1 h; method in brief: as §1
[11] = tested on: Liver; assay: Drug level in NMRI mouse liver assessed as standard uptake value at 3.7 MBq/mL, iv after 2 mins by gamma counting; conditions: in vivo; method in brief: as §2
[12] = tested on: Liver; assay: Drug level in NMRI mouse liver assessed as standard uptake value at 3.7 MBq/mL, iv after 60 mins by gamma counting; conditions: in vivo, 1 h; method in brief: as §2
[13] = Biodistribution in NMRI mouse spleen/pancreas at 3.7 MBq/mL, iv after 2 mins by gamma counting; conditions: in vivo; method in brief: as §1
[14] = Biodistribution in NMRI mouse spleen/pancreas at 3.7 MBq/mL, iv after 60 mins by gamma counting; conditions: in vivo, 1 h; method in brief: as §1
[15] = Biodistribution in NMRI mouse spleen/pancreas assessed per gram of tissue at 3.7 MBq/mL, iv after 2 mins by gamma counting; conditions: in vivo; method in brief: as §1
[16] = Biodistribution in NMRI mouse spleen/pancreas assessed per gram of tissue at 3.7 MBq/mL, iv after 60 mins by gamma counting; conditions: in vivo, 1 h; method in brief: as §1
[17] = Drug level in NMRI mouse spleen/pancreas assessed as standard uptake value at 3.7 MBq/mL, iv after 2 mins by gamma counting; conditions: in vivo; method in brief: as §2
[18] = Drug level in NMRI mouse spleen/pancreas assessed as standard uptake value at 3.7 MBq/mL, iv after 60 mins by gamma counting; conditions: in vivo, 1 h; method in brief: as §2
[19] = tested on: Lung; assay: Biodistribution in NMRI mouse lung at 3.7 MBq/mL, iv after 2 mins by gamma counting; conditions: in vivo; method in brief: as §1
[20] = tested on: Lung; assay: Biodistribution in NMRI mouse lung at 3.7 MBq/mL, iv after 60 mins by gamma counting; conditions: in vivo, 1 h; method in brief: as §1
[21] = tested on: Lung; assay: Biodistribution in NMRI mouse lung assessed per gram of tissue at 3.7 MBq/mL, iv after 2 mins by gamma counting; conditions: in vivo; method in brief: as §1
[22] = tested on: Lung; assay: Biodistribution in NMRI mouse lung assessed per gram of tissue at 3.7 MBq/mL, iv after 60 mins by gamma counting; conditions: in vivo, 1 h; method in brief: as §1
[23] = tested on: Lung; assay: Drug level in NMRI mouse lung assessed as standard uptake value at 3.7 MBq/mL, iv after 2 mins by gamma counting; conditions: in vivo; method in brief: as §2
[24] = tested on: Heart; assay: Biodistribution in NMRI mouse heart assessed per gram of tissue at 3.7 MBq/mL, iv after 2 mins by gamma counting; conditions: in vivo; method in brief: as §1
[25] = tested on: Heart; assay: Drug level in NMRI mouse heart assessed as standard uptake value at 3.7 MBq/mL, iv after 2 mins by gamma counting; conditions: in vivo; method in brief: as §2
[26] = tested on: Intestine; assay: Biodistribution in NMRI mouse intestine at 3.7 MBq/mL, iv after 2 mins by gamma counting; conditions: in vivo; method in brief: as §1
[27] = tested on: Intestine; assay: Biodistribution in NMRI mouse intestine at 3.7 MBq/mL, iv after 60 mins by gamma counting; conditions: in vivo, 1 h; method in brief: as §1
[28] = tested on: Stomach; assay: Biodistribution in NMRI mouse stomach at 3.7 MBq/mL, iv after 2 mins by gamma counting; conditions: in vivo; method in brief: as §1
[29] = tested on: Stomach; assay: Biodistribution in NMRI mouse stomach at 3.7 MBq/mL, iv after 60 mins by gamma counting; conditions: in vivo, 1 h; method in brief: as §1
[30] = Biodistribution in NMRI mouse cerebrum at 3.7 MBq/mL, iv after 60 mins by gamma counting; conditions: in vivo, 1 h; method in brief: as §1
[31] = Biodistribution in NMRI mouse cerebrum assessed per gram of tissue at 3.7 MBq/mL, iv after 2 mins by gamma counting; conditions: in vivo; method in brief: as §1
[32] = Biodistribution in NMRI mouse cerebrum assessed per gram of tissue at 3.7 MBq/mL, iv after 60 mins by gamma counting; conditions: in vivo, 1 h; method in brief: as §1
[33] = Drug level in NMRI mouse cerebrum assessed as standard uptake value at 3.7 MBq/mL, iv after 2 mins by gamma counting; conditions: in vivo; method in brief: as §2
[34] = tested on: Cerebellum; assay: Biodistribution in NMRI mouse cerebellum at 3.7 MBq/mL, iv after 2 mins by gamma counting; conditions: in vivo; method in brief: as §1
[35] = tested on: Cerebellum; assay: Biodistribution in NMRI mouse cerebellum at 3.7 MBq/mL, iv after 60 mins by gamma counting; conditions: in vivo, 1 h; method in brief: as §1
[36] = tested on: Cerebellum; assay: Biodistribution in NMRI mouse cerebellum assessed per gram of tissue at 3.7 MBq/mL, iv after 2 mins by gamma counting; conditions: in vivo; method in brief: as §1
[37] = tested on: Cerebellum; assay: Biodistribution in NMRI mouse cerebellum assessed per gram of tissue at 3.7 MBq/mL, iv after 60 mins by gamma counting; conditions: in vivo, 1 h; method in brief: as §1
[38] = tested on: Cerebellum; assay: Drug level in NMRI mouse cerebellum assessed as standard uptake value at 3.7 MBq/mL, iv after 2 mins by gamma counting; conditions: in vivo; method in brief: as §2
[39] = tested on: Cerebellum; assay: Drug level in NMRI mouse cerebellum assessed as standard uptake value at 3.7 MBq/mL, iv after 60 mins by gamma counting; conditions: in vivo, 1 h; method in brief: as §2
[40] = tested on: Blood; assay: Biodistribution in NMRI mouse blood at 3.7 MBq/mL, iv after 2 mins by gamma counting; conditions: in vivo; method in brief: as §1
[41] = tested on: Blood; assay: Drug level in NMRI mouse blood assessed as standard uptake value at 3.7 MBq/mL, iv after 2 mins by gamma counting; conditions: in vivo; method in brief: as §2
[42] = tested on: Blood; assay: Drug level in NMRI mouse blood assessed as standard uptake value at 3.7 MBq/mL, iv after 60 mins by gamma counting; conditions: in vivo, 1 h; method in brief: as §2
[43] = tested on: Liver; assay: Biodistribution in NMRI mouse liver assessed per gram of tissue at 3.7 MBq/mL, iv after 2 mins by gamma counting; conditions: in vivo

CNc1ccc2nc(-c3ccc([18F])cc3)sc2c1
Drug uptake [1]: 0.2%
Drug uptake [2]: 13%
Drug uptake [3]: 8.2%
Drug uptake [4]: 3.2%
Drug uptake [5]: 4.6%
SUV [6]: 4.3
SUV [7]: 1.6
Drug uptake [8]: 42.4%
Drug uptake [9]: 17.5%
Drug uptake [10]: 8.3%
SUV [11]: 7
SUV [12]: 2.8
Drug uptake [13]: 1.4%
Drug uptake [14]: 0.3%
Drug uptake [15]: 5.9%
Drug uptake [16]: 0.9%
SUV [17]: 2
SUV [18]: 0.3
Drug uptake [19]: 1.8%
Drug uptake [20]: 0.3%
Drug uptake [21]: 7.3%
Drug uptake [22]: 1.4%
SUV [23]: 2.5
Drug uptake [24]: 5.8%
SUV [25]: 2
Drug uptake [26]: 11%
Drug uptake [27]: 37.2%
Drug uptake [28]: 2.3%
Drug uptake [29]: 1.6%
Drug uptake [30]: 0.44%
Drug uptake [31]: 12.13%
Drug uptake [32]: 1.39%
SUV [33]: 4.1
Drug uptake [34]: 1.19%
Drug uptake [35]: 0.12%
Drug uptake [36]: 11.76%
Drug uptake [37]: 1.26%
SUV [38]: 3.97
SUV [39]: 0.44
Drug uptake [40]: 1.5%
SUV [41]: 0.2
SUV [42]: 0.3

[11CH3]Nc1ccc(-c2nc3ccc(O)cc3s2)cc1 [PITTSBURGH COMPOUND B]
Drug uptake [1]: 0.2%
Drug uptake [2]: 24.4%
Drug uptake [3]: 10.3%
Drug uptake [4]: 4.8%
Drug uptake [5]: 9.1%
SUV [6]: 7.4
SUV [7]: 3.3
Drug uptake [8]: 15.6%
Drug uptake [9]: 9.8%
Drug uptake [43]: 7.9%
Drug uptake [10]: 5%
SUV [11]: 2.9
Drug uptake [13]: 0.6%
Drug uptake [14]: 0.1%
Drug uptake [15]: 4.7%
Drug uptake [16]: 0.7%
SUV [18]: 0.2
Drug uptake [19]: 0.9%
Drug uptake [20]: 0.3%
Drug uptake [21]: 3.6%
Drug uptake [22]: 1.3%
SUV [23]: 1.3
Drug uptake [24]: 4.2%
SUV [25]: 1.5
Drug uptake [26]: 12%
Drug uptake [27]: 42.5%
Drug uptake [28]: 1.1%
Drug uptake [29]: 0.3%
Drug uptake [30]: 0.18%
Drug uptake [31]: 3.6%
Drug uptake [32]: 0.6%
SUV [33]: 1.33
Drug uptake [34]: 0.17%
Drug uptake [35]: 0.03%
Drug uptake [36]: 1.6%
Drug uptake [37]: 0.31%
SUV [38]: 0.59
SUV [39]: 0.11
Drug uptake [40]: 7.9%
SUV [41]: 1.13
SUV [42]: 0.4

Nc1ccc2nc(-c3ccc([18F])cc3)sc2c1
Drug uptake [1]: 0.2%
Drug uptake [2]: 4.9%
Drug uptake [3]: 8.3%
Drug uptake [4]: 1%
Drug uptake [5]: 1.8%
SUV [7]: 0.6
Drug uptake [8]: 39.8%
Drug uptake [9]: 10.7%
Drug uptake [43]: 20%
Drug uptake [10]: 5.6%
SUV [11]: 6.4
SUV [12]: 1.8
Drug uptake [13]: 1.4%
Drug uptake [14]: 0.3%
Drug uptake [15]: 6.8%
Drug uptake [16]: 1.1%
SUV [17]: 2.2
SUV [18]: 0.3
Drug uptake [19]: 2%
Drug uptake [20]: 0.3%
Drug uptake [21]: 8.9%
Drug uptake [22]: 1.2%
SUV [23]: 2.8
Drug uptake [24]: 5.9%
SUV [25]: 1.9
Drug uptake [26]: 11.1%
Drug uptake [27]: 68.6%
Drug uptake [28]: 1.6%
Drug uptake [29]: 0.6%
Drug uptake [30]: 0.32%
Drug uptake [31]: 13.97%
Drug uptake [32]: 0.97%
SUV [33]: 4.47
Drug uptake [34]: 1.74%
Drug uptake [35]: 0.17%
Drug uptake [36]: 15.48%
Drug uptake [37]: 1.34%
SUV [38]: 4.96
SUV [39]: 0.42
Drug uptake [40]: 5.3%
SUV [41]: 0.8
SUV [42]: 0.2
